Results taken from ChEMBL document CHEMBL4400512, “Searching for new agents active against Candida albicans biofilm: A series of indole derivatives, design, synthesis and biological evaluation” (Eur J Med Chem, 2019).
In brackets after ≈: the same amount, converted by molar mass.

Experiments:
[1] = Toxicity in Galleria mellonella larvae assessed as larval survival at 100 ug/ml after 48 hrs relative to control
How it was run: (§1)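 Ten healthy larvae per group, stored at 15°C in the dark. Each got a 20 µL injection into the haemocoel via the last left proleg, with compound freshly made in sterile water containing <1% v/v DMSO. Larvae were incubated at 30°C and survival scored every 24 h; death was no movement on stimulation plus cuticle discolouration. Controls were untreated, pierced-only and vehicle. Mean % survival of two independent experiments.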

[2] = Toxicity in Galleria mellonella larvae assessed as larval survival at 100 ug/ml after 24 hrs relative to control; how it was run: as §1
Candida albicans [3] = test: Antibiofilm activity against Candida albicans PMC 1042 assessed as inhibition of biofilm formation by XTT reduction assay; type: functional
How it was run: (§2)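 Biofilm method of Pierce et al. Biofilms were treated either during formation or once mature (24 h preformed). Metabolic activity of the cells within the biofilm was read by XTT reduction. BMIC50 is the lowest concentration giving a 50% drop in metabolic activity versus the untreated growth control. At least two experiments on separate dates, triplicate, reported as median.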

[4] = Toxicity in Galleria mellonella larvae assessed as larval survival at 50 ug/ml after 72 hrs relative to control; how it was run: as §1
Candida albicans [5] = test: Antibiofilm activity against Candida albicans PMC 1082 assessed as inhibition of mature biofilm formation by XTT reduction assay; type: functional; how it was run: as §2
Candida albicans [6] = test: Antibiofilm activity against Candida albicans ATCC 10231 assessed as inhibition of mature biofilm formation by XTT reduction assay; type: functional
How it was run: (§3)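 Biofilm assay after Pierce et al., with compound applied either during biofilm formation or to 24 h pre-formed (mature) biofilm. Read-out is metabolic activity of cells in the biofilm by XTT reduction. BMIC50 is the lowest concentration giving a 50% drop relative to untreated growth control. Tested in triplicate, at least two experiments on separate dates; median reported.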

[7] = Toxicity in Galleria mellonella larvae assessed as larval survival at 10 ug/ml after 24 hrs relative to control; how it was run: as §1
Candida albicans [8] = test: Antibiofilm activity against Candida albicans ATCC 10261 assessed as inhibition of biofilm formation by XTT reduction assay; type: functional; how it was run: as §2
Candida albicans [9] = test: Antifungal activity against planktonic form of Candida albicans ATCC 10261 by broth microdilution method; type: organism-based; details: in vitro
How it was run: (§4)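 Broth microdilution per CLSI M27-A3 and M27-S4. Strains were grown on Sabouraud dextrose agar at 35°C for 24 h. Final inoculum 1×10^3–5×10^3 cells/mL. Compounds were dissolved in DMSO (final <1%); 1% DMSO served as control. Final range 256–0.25 µg/mL. MIC50 is the lowest concentration giving ≥50% growth inhibition. Three independent experiments in duplicate, median; fluconazole as reference.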

[10] = Toxicity in Galleria mellonella larvae assessed as larval survival at 10 ug/ml after 72 hrs relative to control; how it was run: as §1
Candida albicans [11] = test: Antibiofilm activity against Candida albicans ATCC 10261 assessed as inhibition of mature biofilm formation by XTT reduction assay; type: functional; how it was run: as §2
Candida albicans [12] = test: Antifungal activity against planktonic form of Candida albicans ATCC 10231 by broth microdilution method; type: organism-based; details: in vitro
How it was run: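 CLSI M27-A3 broth microdilution. Cells grown on Sabouraud dextrose agar at 35°C for 24 h; final inoculum 1×10^3–5×10^3 cells/mL. Compounds from DMSO stocks, final DMSO below 1%, final range 256–0.25 µg/mL. Controls were DMSO 1% and fluconazole reference. MIC50 is the lowest concentration giving ≥50% growth inhibition. Three independent experiments in duplicate; median reported.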

[13] = Toxicity in Galleria mellonella larvae assessed as larval survival at 5 ug/ml after 72 hrs relative to control; how it was run: as §1
[14] = Toxicity in Galleria mellonella larvae assessed as larval survival at 5 ug/ml after 48 hrs relative to control; how it was run: as §1
[15] = Toxicity in Galleria mellonella larvae assessed as larval survival at 500 ug/ml after 48 hrs relative to control; how it was run: as §1
Candida albicans [16] = test: Antibiofilm activity against Candida albicans ATCC 10231 assessed as inhibition of biofilm formation by XTT reduction assay; type: functional; how it was run: as §3
[17] = Toxicity in Galleria mellonella larvae assessed as larval survival at 50 ug/ml after 48 hrs relative to control; how it was run: as §1
[18] = Toxicity in Galleria mellonella larvae assessed as larval survival at 5 ug/ml after 24 hrs relative to control; how it was run: as §1
[19] = Toxicity in Galleria mellonella larvae assessed as larval survival at 500 ug/ml after 24 hrs relative to control; how it was run: as §1
[20] = Toxicity in Galleria mellonella larvae assessed as larval survival at 100 ug/ml after 72 hrs relative to control; how it was run: as §1
[21] = Toxicity in Galleria mellonella larvae assessed as larval survival at 500 ug/ml after 72 hrs relative to control; how it was run: as §1
[22] = Toxicity in Galleria mellonella larvae assessed as larval survival at 10 ug/ml after 48 hrs relative to control; how it was run: as §1
Candida albicans [23] = test: Antifungal activity against planktonic form of Candida albicans PMC 1082 by broth microdilution method; type: organism-based; details: in vitro; how it was run: as §4
[24] = Toxicity in Galleria mellonella larvae assessed as larval survival at 50 ug/ml after 24 hrs relative to control; how it was run: as §1
Candida albicans [25] = test: Antibiofilm activity against Candida albicans PMC 1082 assessed as inhibition of biofilm formation by XTT reduction assay; type: functional; how it was run: as §2
Candida albicans [26] = test: Antibiofilm activity against Candida albicans PMC 1042 assessed as inhibition of mature biofilm formation by XTT reduction assay; type: functional; how it was run: as §2
Candida albicans [27] = test: Antifungal activity against planktonic form of Candida albicans PMC 1042 by broth microdilution method; type: organism-based; details: in vitro; how it was run: as §4

With `c1ccc2c(CCNCc3ccc(CNCCc4c[nH]c5ccccc45)cc3)c[nH]c2c1` the survival at 48 h [1] was 100%, the survival at 24 h [2] was 100% and the MBIC50 (Candida albicans [3]) was 8 µg/mL. For the same molecule, the survival at 72 h [4] was 90%, the MBIC50 (Candida albicans [5]) was 4 µg/mL and the MBIC50 (Candida albicans [6]) was 8 µg/mL. The survival at 24 h [7] was 100%, the MBIC50 (Candida albicans [8]) was 4 µg/mL and the MIC50 (Candida albicans [9]) was 256 µg/mL (≈ 606 µM). The survival at 72 h [10] was 100%, the MBIC50 (Candida albicans [11]) was 4 µg/mL and the MIC50 (Candida albicans [12]) was over 128 µg/mL. The survival at 72 h [13] was 100%, the survival at 48 h [14] was 100% and the survival at 48 h [15] was 100%. For the same molecule, the MBIC50 (Candida albicans [16]) was 16 µg/mL, the survival at 48 h [17] was 90% and the survival at 24 h [18] was 100%. For the same molecule, the survival at 24 h [19] was 100%, the survival at 72 h [20] was 100% and the survival at 72 h [21] was 100%. It also gave a survival at 48 h [22] of 100%, an MIC50 (Candida albicans [23]) of over 256 µg/mL and a survival at 24 h [24] of 100%. It also gave an MBIC50 (Candida albicans [25]) of 8 µg/mL, an MBIC50 (Candida albicans [26]) of 2 µg/mL and an MIC50 (Candida albicans [27]) of over 256 µg/mL.

For `COc1ccc(CNCCc2c[nH]c3ccccc23)cc1[N+](=O)[O-]`, the MBIC50 (Candida albicans [6]) was 32 µg/mL, the MIC50 (Candida albicans [12]) was over 128 µg/mL and the MBIC50 (Candida albicans [16]) was 128 µg/mL.

Molecule `c1ccc(CNCCc2c[nH]c3ccccc23)cc1` has an MBIC50 (Candida albicans [6]) of 32 µg/mL, an MIC50 (Candida albicans [12]) of over 128 µg/mL and an MBIC50 (Candida albicans [16]) of 32 µg/mL.

`O=[N+]([O-])c1ccc(CNCCc2c[nH]c3ccccc23)o1` gave an MBIC50 (Candida albicans [6]) of 16 µg/mL, an MIC50 (Candida albicans [12]) of over 128 µg/mL and an MBIC50 (Candida albicans [16]) of 16 µg/mL.

`O=C(NCCc1c[nH]c2ccccc12)c1cccnc1` [NICOTREDOLE] gave an MBIC50 (Candida albicans [6]) of 64 µg/mL, an MIC50 (Candida albicans [12]) of over 128 µg/mL and an MBIC50 (Candida albicans [16]) of over 128 µg/mL.

Work on `C(=C\c1ccccc1)/CNCCc1c[nH]c2ccccc12` yielded an MBIC50 (Candida albicans [6]) of 64 µg/mL, an MIC50 (Candida albicans [12]) of 64 µg/mL (≈ 232 µM) and an MBIC50 (Candida albicans [16]) of 8 µg/mL.

With `O=C(NCCc1c[nH]c2ccccc12)c1ccc([N+](=O)[O-])o1` the MBIC50 (Candida albicans [6]) was 16 µg/mL, the MIC50 (Candida albicans [12]) was over 128 µg/mL and the MBIC50 (Candida albicans [16]) was 128 µg/mL.

`Clc1ccc(CNCCc2c[nH]c3ccccc23)cc1` showed an MBIC50 (Candida albicans [6]) of 32 µg/mL, an MIC50 (Candida albicans [12]) of 32 µg/mL (≈ 112 µM) and an MBIC50 (Candida albicans [16]) of 16 µg/mL.

With `O=[N+]([O-])c1ccc(N2CCN(Cc3c[nH]c4ccccc34)CC2)cc1` the survival at 48 h [1] was 100%, the survival at 24 h [2] was 100% and the MBIC50 (Candida albicans [3]) was 32 µg/mL. It also gave a survival at 72 h [4] of 100%, an MBIC50 (Candida albicans [5]) of 2 µg/mL and an MBIC50 (Candida albicans [6]) of 4 µg/mL. For the same molecule, the survival at 24 h [7] was 100%, the MBIC50 (Candida albicans [8]) was 32 µg/mL and the MIC50 (Candida albicans [9]) was over 256 µg/mL. The survival at 72 h [10] was 100%, the MBIC50 (Candida albicans [11]) was 8 µg/mL and the MIC50 (Candida albicans [12]) was over 128 µg/mL. The survival at 72 h [13] was 100%, the survival at 48 h [14] was 100% and the survival at 48 h [15] was 100%. The MBIC50 (Candida albicans [16]) was over 128 µg/mL, the survival at 48 h [17] was 100% and the survival at 24 h [18] was 100%. For the same molecule, the survival at 24 h [19] was 100%, the survival at 72 h [20] was 100% and the survival at 72 h [21] was 100%. For the same molecule, the survival at 48 h [22] was 100%, the MIC50 (Candida albicans [23]) was over 256 µg/mL and the survival at 24 h [24] was 100%. It also gave an MBIC50 (Candida albicans [25]) of 32 µg/mL, an MBIC50 (Candida albicans [26]) of 2 µg/mL and an MIC50 (Candida albicans [27]) of over 256 µg/mL.

In the case of `Brc1cccc(CNCCc2c[nH]c3ccccc23)c1`, the MBIC50 (Candida albicans [6]) is reported as 32 µg/mL, the MIC50 (Candida albicans [12]) is reported as 64 µg/mL (≈ 194 µM) and the MBIC50 (Candida albicans [16]) is reported as 4 µg/mL.
